In the library only some 3.6% were active in any assay of this set; here they are far more common.
VIM-2 inhibitor: VIM-2 metallo-beta-lactamase inhibitors, primary screen, biochemical, epi-absorbance readout, Pseudomonas aeruginosa enzyme. purified VIM-2, nitrocefin hydrolysis, epi-absorbance fluorescence. inhibition, % at 5.6 µM. 0.89% of 290,000 active;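 active = inhibition above the mean of all tested compounds plus 3 SD, cutoff set per screening run, cut at about 7.5% in these data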;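 also: red hydrolysis product quenches plate fluorescence so inhibitors raise well fluorescence; 0% = enzyme with DMSO and 100% = DMSO without enzyme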
pPAFAH inh: pPAFAH enzyme inhibitors, primary screen, biochemical, fluorescence polarization, human; inhibition, % at 3.39 µM; 1.5% of 330,000 active; Platelet-activating factor acetylhydrolase (Homo sapiens), Q13093; recombinant pPAFAH, FP-rhodamine probe fluorescence polarization;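 active = inhibition above the mean inhibition across the screen plus 3 SD, cut at about 25% in these data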;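 also: inhibitors block binding of the rhodamine activity-based probe so polarization drops; 0% = enzyme with DMSO and 100% = wells lacking pPAFAH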
PAFAH2 FP inh: PAFAH2 enzyme inhibitors, primary screen, biochemical, fluorescence polarization, human. Platelet-activating factor acetylhydrolase 2, cytoplasmic (Homo sapiens), Q99487. recombinant PAFAH2, FP-rhodamine activity probe. inhibition, % at 3.39 µM. 0.99% of 340,000 active;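 active = inhibition above the mean over all tested compounds plus 3 SD, cut at about 30% in these data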;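 also: inhibitors block probe labeling of enzyme so polarization drops; 0% = enzyme with DMSO and 100% = wells lacking PAFAH2 protein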
PAFAH1B3 FP inh: PAFAH1B3 enzyme inhibitors, primary screen, biochemical, fluorescence polarization, human | recombinant PAFAH1B3, FP-rhodamine probe | inhibition, % at 3.39 µM | 0.28% of 340,000 active;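 active = inhibition above the screen-wide average of all tested compounds plus 3 SD, cut at about 25% in these data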;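 also: 0% = enzyme with DMSO only and 100% = wells lacking PAFAH1B3 protein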
Target sequence (Q15102 whole entry, looked up): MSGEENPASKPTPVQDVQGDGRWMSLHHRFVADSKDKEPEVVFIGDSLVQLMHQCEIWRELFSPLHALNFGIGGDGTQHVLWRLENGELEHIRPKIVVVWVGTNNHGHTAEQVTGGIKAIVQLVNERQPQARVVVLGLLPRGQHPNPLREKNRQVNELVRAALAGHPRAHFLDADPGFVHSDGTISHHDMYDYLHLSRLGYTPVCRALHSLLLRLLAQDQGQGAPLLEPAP
IMP-1 inh-1: IMP-1 metallo-beta-lactamase inhibitors, primary screen, biochemical, epi-absorbance readout, Pseudomonas aeruginosa enzyme. purified IMP-1, nitrocefin hydrolysis, epi-absorbance fluorescence. inhibition, % at 5.6 µM. 0.45% of 290,000 active. AID 1556, 2009;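 active = inhibition above the mean plus 3 SD of all compounds in the same screening run, cut at about 4.5% in these data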;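 also: 0% = IMP-1 with DMSO and 100% = DMSO wells lacking enzyme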
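System: purified recombinant IMP-1 beta-lactamase. Medium: Zinc- and detergent-supplemented HEPES buffer, pH 7.1. Compound: one 5.6 µM dose […]. Schedule: 15 min preincubation plus 25 min reaction at 25 °C. Technique: Epi-absorbance fluorescence, 480 nm excitation, 530 nm emission.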
PAFAH1B2 inh: PAFAH1B2 enzyme inhibitors, primary screen, biochemical, fluorescence polarization, human; AID 492953, 2010; recombinant PAFAH1B2, FP-rhodamine activity probe; 1.2% of 340,000 active; Platelet-activating factor acetylhydrolase IB subunit alpha2 (Homo sapiens), P68402; inhibition, % at 3.39 µM;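 active = inhibition above the mean of all tested compounds plus 3 SD, cut at about 24% in these data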;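 also: 0% = enzyme with DMSO and 100% = wells lacking PAFAH1B2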
Target sequence (P68402 whole entry, looked up): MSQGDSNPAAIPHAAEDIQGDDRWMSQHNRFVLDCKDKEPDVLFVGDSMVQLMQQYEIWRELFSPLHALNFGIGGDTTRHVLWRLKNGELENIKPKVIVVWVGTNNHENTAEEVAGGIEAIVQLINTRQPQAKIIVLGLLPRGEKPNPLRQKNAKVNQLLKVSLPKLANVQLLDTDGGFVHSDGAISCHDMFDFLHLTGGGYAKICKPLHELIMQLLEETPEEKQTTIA
IMP-1 inh-2: IMP-1 metallo-beta-lactamase inhibitors, confirmation, selectivity assay for selective VIM-2 inhibitor project, biochemical, epi-absorbance readout, triplicate | shares compounds with VIM-2 inhibitor | purified IMP-1, nitrocefin hydrolysis, epi-absorbance fluorescence | inhibition, % at 5.6 µM | 1,300 tested, under 10 active; call rule not given here;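 also: 0% = enzyme with vehicle and 100% = vehicle without enzyme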
VIM-2 FRET ctr: VIM-2 inhibitors in FRET format, confirmation, artefact control for selective VIM-2 inhibitor project, biochemical, epi-absorbance artifact exclusion; shares compounds with VIM-2 inhibitor; purified VIM-2, CCF2 FRET substrate hydrolysis; inhibition, % at 5.6 µM; 23% of 1,300 active;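 active = inhibition above the mean of all tested compounds plus 3 SD, cut at about 19% in these data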;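 also: 0% = VIM-2 plus DMSO and 100% = no enzyme wells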
TEM-1 counter: TEM-1 serine beta-lactamase inhibitors, counter-screen for VIM-2 inhibitor project, biochemical, epi-absorbance, HTS | 3% of 1,300 active | Purified TEM-1, nitrocefin hydrolysis, epi-absorbance fluorescence | inhibition, % at 5.6 µM | AID 1866, 2009 | shares compounds with VIM-2 inhibitor;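 active = inhibition above that campaign's mean inhibition plus 3 SD, cut at about 0.46% in these data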;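 also: 0% = TEM-1 with DMSO and 100% = TEM-1 with 100 µM potassium clavulanate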
VIM-2 confirm 2: VIM-2 metallo-beta-lactamase inhibitors, confirmation, biochemical, epi-absorbance, hits shared with IMP-1 screen. shares compounds with VIM-2 inhibitor. purified VIM-2, nitrocefin hydrolysis. inhibition, % at 5.6 µM. 96% of 1,300 active. AID 2187, 2009;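 active = inhibition of the VIM-2 beta-lactamase enzyme above about 11% from the earlier first-round screen, limit read from the data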;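 also: 0% = VIM-2 with DMSO and 100% = buffer wells without enzyme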
* = called active by the depositor; nt = no result shown.

SMILES	VIM-2 inhibitor	pPAFAH inh	PAFAH2 FP inh	PAFAH1B3 FP inh	IMP-1 inh-1	PAFAH1B2 inh	IMP-1 inh-2	VIM-2 FRET ctr	TEM-1 counter	VIM-2 confirm 2
Cc1ccc(NS(=O)(=O)c2ccc3c(c2)OCCCO3)cc1S(=O)(=O)N1CCOCC1	nt	23	14	-7	nt	2	nt	nt	nt	nt
CN(C(=O)c1ccc(NC(=O)Cc2ccc([N+](=O)[O-])cc2)cc1)C1CCCC1	nt	-2	0	-2	nt	2	nt	nt	nt	nt
OC1=C(O)c2nc3cc(C(F)(F)F)ccc3nc21	17*	2	-2	3	1	1	-4	-1	-6	2
COc1ccc(C2C(C(=O)c3cccs3)=C(O)C(=O)N2c2nnc(C)s2)cc1OC (configuration not stated)	27*	2	3	-2	1	-5	3	-12	5.5*	8.8*
C=CCn1c(=O)[nH]c2nc3cc(N=CN(C)C)c(C)cc3nc2c1=O	5	4	-1	2	2	2	nt	nt	nt	nt
Cc1cccc(N=C2C(=O)Nc3c(Cl)cccc32)c1	-1	3	4	-3	-2	-2	nt	nt	nt	nt
Cc1c(OCC(=O)N(C)c2ccccc2)ccc2c3c(c(=O)oc12)CCC3	20*	-2	9	3	-1	2	-2	-2	-12	29*
O=C(C1CCN(c2ncnc3c2sc2cccc(F)c23)CC1)N1CCCC1	13*	0	nt	nt	-4	nt	-2	3	-7	27*
CC1(C)CC(NC(=O)COc2ccc3c4c(c(=O)oc3c2)CCCC4)CC(C)(C)N1	20*	2	4	9	2	1	-3	-2	-6	26*
CCOCCCNC(=O)NC12CC3CC(CC(C3)C1)C2	-1	-1	10	-4	0	6	nt	nt	nt	nt
COc1ccc2[nH]c3c(c2c1)CCN1C(=O)N([C@@H](C)C(=O)NC2CCN(Cc4ccccc4)CC2)C(=O)[C@]31C	-2	6	5	10	-4	7	nt	nt	nt	nt
CCCc1cc(=O)oc2c(C)c(OCC(=O)N3CCC[C@@H]3C(=O)O)ccc12	23*	-4	14	3	-4	4	-2	41*	-5	24*
CCc1cc(=O)oc2cc(C)cc(OCC(=O)NCCCN3CCOCC3)c12	14*	4	6	3	-1	2	-3	-1	-6	22*
O=C(COC(=O)c1cccc(S(=O)(=O)N2CCc3ccccc3C2)c1)NCc1ccco1	-2	23	-1	1	-3	10	nt	nt	nt	nt
O=C(O)c1ccccc1NS(=O)(=O)c1cccc(-n2sc3ccccc3c2=O)c1	19*	16	20	12	-1	14	-3	-24	-7	17*
COc1ccc2[nH]c(C(=O)O)c(CCN3C(=O)c4cccc([N+](=O)[O-])c4C3=O)c2c1	14*	4	2	0	-2	6	-3	79*	-6	65*
CCN(CC(=O)NCc1ccc(Cl)cc1)C(=O)c1cc(OC)cc(OC)c1	0	-2	-7	-6	-1	2	nt	nt	nt	nt
COc1ccc2oc(C(=O)Nc3ccc(N4CCOCC4)cc3)c(C)c2c1	nt	52*	13	4	nt	3	nt	nt	nt	nt
CC(=O)c1ccc(N2CCN(C(=O)c3cc4c(C)nc5ccccc5c4o3)CC2)cc1	0	3	8	4	-1	-2	nt	nt	nt	nt
Oc1ccc(-c2n[nH]c(=S)n2-c2ccc3c(c2)OCCO3)c(O)c1	17*	19	6	4	-5	3	-2	36*	-8	19*
O=C(N/N=C/c1ccc(-n2ccnc2)cc1)c1cccs1	77*	2	5	1	0	-5	-3	-11	-6	84*
COCCNC(=S)N/N=C(\C)c1ccc(-n2ccnc2)cc1	67*	-5	-3	7	-2	1	1	1	0.4*	82*
COc1cc(-c2nn3c(-c4ccccc4)nnc3s2)cc(OC)c1OC	18*	8	-2	6	-3	2	-2	38*	-5	37*
CNC(=S)Nc1cccc(-c2cnc3ccccc3n2)c1	14*	5	5	10	-5	2	-2	-22	-9	9.1*
CC(=O)C1=C(C)OC(N)=C(C#N)C1c1cccc2ccccc12 (configuration not stated)	2	3	2	-1	0	6	nt	nt	nt	nt
SMILES	VIM-2 inhibitor	pPAFAH inh	PAFAH2 FP inh	PAFAH1B3 FP inh	IMP-1 inh-1	PAFAH1B2 inh	IMP-1 inh-2	VIM-2 FRET ctr	TEM-1 counter	VIM-2 confirm 2
CCc1c(C)c(C#N)c2nc3ccccc3n2c1NC	14*	0	2	-2	-3	0	-4	1	-7	21*
COc1ccc(Nc2nc(N3CCN(C)CC3)nc3ccccc23)c(OC)c1	16*	2	1	8	-1	9	-3	0	-7	28*
NC(=O)C1(N2CCCCC2)CCN(c2ccc3nnc(-c4ccccc4)n3n2)CC1	5	-5	14	5	-2	6	nt	nt	nt	nt
O=C1Nc2cc(C(=O)NCCCN3CCOCC3)ccc2S/C1=C/c1cccc(Cl)c1	29*	20	1	-4	-2	1	-2	49*	-7	33*
COCCN(C(=O)c1cc(Cl)nc2ccccc12)c1c(N)n(Cc2ccccc2)c(=O)[nH]c1=O	nt	-5	-5	7	nt	-2	nt	nt	nt	nt
O=C(O)CCCCCN1C(=O)/C(=C\c2ccc(-c3ccc(Cl)cc3)o2)SC1=S	-1	1	3	4	-2	-2	nt	nt	nt	nt
CCN(CC)CCC(=O)Nc1cccc2c1C(=O)c1ccccc1C2=O	33*	6	nt	nt	-1	nt	-2	-1	-9	45*
COc1cc(C(c2c(C)[nH][nH]c2=O)c2c(C)[nH][nH]c2=O)ccc1OC(=O)c1cccc([N+](=O)[O-])c1	-3	5	9	3	-3	4	nt	nt	nt	nt
Oc1ccccc1-c1cc(C(F)(F)C(F)F)[nH]n1	-5	16	-1	6	-2	1	nt	nt	nt	nt
O=C(O)c1cc(NC(=O)c2cccc(N3C(=O)c4ccccc4C3=O)c2)cc(C(=O)O)c1	-2	5	5	6	0	5	nt	nt	nt	nt

Assay outcomes: PubChem, The Scripps Research Institute Molecular Screening Center
